Source: ChEMBL document CHEMBL1134762, “Synthesis and antibacterial evaluation of certain quinolone derivatives” (2001)
≈ marks a conversion by molar mass, not a printed value.

What was measured:
Type in all cases: functional
Enterococcus faecalis = assay: Antibacterial activity tested against vancomycin-resistant Enterococcus faecalis
In short: (§1)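 Broth MIC against clinical isolates (S. pneumoniae, VRE E. faecalis) in tryptic soy broth with 7% calf serum, inoculum 1-5 × 10^5 CFU/mL. DMSO serial dilutions gave 1% final DMSO and a 300 µM highest concentration. Plates were incubated 20-72 h at 37 °C and read by turbidity or microscopy. Vehicle and reference controls were included; run in duplicate.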

Staphylococcus aureus = assay: Antibacterial activity against methicillin-resistant Staphylococcus aureus
In short: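 Broth dilution MIC against MRSA in Mueller-Hinton broth with 1-5 × 10^5 CFU/mL inoculum. Compounds were serially diluted in DMSO (final DMSO 1%, top concentration 300 µM) and incubated 20-72 h at 37 °C. MIC was read by visual turbidity or microscopy. Vehicle and reference agents served as controls; run in duplicate.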

Streptococcus pneumoniae = assay: Antibacterial activity tested against ampicillin and erythromycin-resistant Streptococcus pneumoniae; in short: as §1

SMILES | MIC (Enterococcus faecalis) | MIC (Staphylococcus aureus) | MIC (Streptococcus pneumoniae)
CCn1cc(C(=O)O)c(=O)c2cc(F)c(N3CCN(CC(=O)c4ccc(OC)cc4)CC3)cc21 | > 200 µM | 6.7 µM (≈ 3.13 µg/mL) | > 200 µM
CCn1cc(C(=O)O)c(=O)c2cc(F)c(N3CCNCC3)c(F)c21 | 18.5 µM (≈ 6.24 µg/mL) | 2.31 µM (≈ 0.779 µg/mL) | 18.5 µM (≈ 6.24 µg/mL)
COc1ccc(/C(CN2CCN(c3cc4c(cc3F)c(=O)c(C(=O)O)cn4-c3ccc(N)cc3F)CC2)=N/O)cc1 | 5.32 µM (≈ 3 µg/mL) | 0.53 µM (≈ 0.299 µg/mL) | 1.77 µM (≈ 0.998 µg/mL)
CCn1cc(C(=O)O)c(=O)c2cc(F)c(N3CCN(CC(=O)c4ccc(Cl)cc4)CC3)cc21 | > 200 µM | > 200 µM | > 200 µM
CCn1cc(C(=O)O)c(=O)c2cc(F)c(N3CCN(C/C(=N/NC(N)=O)c4ccccc4)CC3)c(F)c21 | 6.11 µM (≈ 3.13 µg/mL) | 0.39 µM (≈ 0.2 µg/mL) | 6.11 µM (≈ 3.13 µg/mL)
Nc1ccc(-n2cc(C(=O)O)c(=O)c3cc(F)c(N4CCNCC4)cc32)c(F)c1 | 15.6 µM (≈ 6.25 µg/mL) | 0.97 µM (≈ 0.388 µg/mL) | 3.9 µM (≈ 1.56 µg/mL)
O=C(CN1CCN(c2cc3c(cc2F)c(=O)c(C(=O)O)cn3-c2ccc([N+](=O)[O-])cc2)CC1)c1ccc(F)cc1 | > 200 µM | > 200 µM | > 200 µM
COc1ccc(C(=O)CN2CCN(c3cc4c(cc3F)c(=O)c(C(=O)O)cn4-c3ccc([N+](=O)[O-])cc3)CC2)cc1 | > 200 µM | 5.58 µM (≈ 3.13 µg/mL) | > 200 µM
CCn1cc(C(=O)O)c(=O)c2cc(F)c(N3CCN(C/C(=N\O)c4ccc(F)cc4)CC3)c(F)c21 | 2.05 µM (≈ 1 µg/mL) | 0.61 µM (≈ 0.298 µg/mL) | 6.14 µM (≈ 3 µg/mL)
CCn1cc(C(=O)O)c(=O)c2cc(F)c(N3CCN(C/C(=N/NC(N)=O)c4ccccc4)CC3)cc21 | 25.3 µM (≈ 12.5 µg/mL) | 3.15 µM (≈ 1.56 µg/mL) | 25.3 µM (≈ 12.5 µg/mL)
CCn1cc(C(=O)O)c(=O)c2cc(F)c(N3CCN(C/C(=N/N=C(/N)S)c4ccccc4)CC3)cc21 | 12.2 µM (≈ 6.23 µg/mL) | 1.53 µM (≈ 0.781 µg/mL) | 24.5 µM (≈ 12.5 µg/mL)
CCn1cc(C(=O)O)c(=O)c2cc(F)c(N3CCN(CC(=O)c4ccc(OC)cc4)CC3)c(F)c21 | > 200 µM | 0.62 µM (≈ 0.301 µg/mL) | > 200 µM
CCn1cc(C(=O)O)c(=O)c2cc(F)c(N3CCN(C/C(=N\O)c4ccccc4)CC3)cc21 | > 200 µM | 0.44 µM (≈ 0.199 µg/mL) | > 200 µM
CCn1cc(C(=O)O)c(=O)c2cc(F)c(N3CCN(C/C(=N\OC)c4ccc(Cl)cc4)CC3)cc21 | > 200 µM |  | > 200 µM
CCn1cc(C(=O)O)c(=O)c2cc(F)c(N3CCN(C/C(=N/N=C(/N)S)c4ccccc4)CC3)c(F)c21 | > 200 µM | 0.74 µM (≈ 0.391 µg/mL) | > 200 µM
CCn1cc(C(=O)O)c(=O)c2cc(F)c(N3CCN(C/C(=N\O)c4ccc(OC)cc4)CC3)cc21 | 3.23 µM (≈ 1.56 µg/mL) | 0.41 µM (≈ 0.198 µg/mL) | 13 µM (≈ 6.27 µg/mL)
COc1ccc(C(=O)CN2CCN(c3cc4c(cc3F)c(=O)c(C(=O)O)cn4-c3ccc([N+](=O)[O-])cc3F)CC2)cc1 | 43.2 µM (≈ 25 µg/mL) | 2.7 µM (≈ 1.56 µg/mL) | 5.41 µM (≈ 3.13 µg/mL)

SMILES | MIC (Enterococcus faecalis) | MIC (Staphylococcus aureus) | MIC (Streptococcus pneumoniae)
CCn1cc(C(=O)O)c(=O)c2cc(F)c(N3CCN(C/C(=N\OC)c4ccc(Cl)cc4)CC3)c(F)c21 | > 200 µM | > 200 µM | > 200 µM
CCn1cc(C(=O)O)c(=O)c2cc(F)c(N3CCN(C/C(=N\N)c4ccc(F)cc4)CC3)cc21 | 26.6 µM (≈ 12.5 µg/mL) | 1.66 µM (≈ 0.779 µg/mL) | 26.6 µM (≈ 12.5 µg/mL)
COc1ccc(/C(CN2CCN(c3cc4c(cc3F)c(=O)c(C(=O)O)cn4-c3ccc([N+](=O)[O-])cc3)CC2)=N/O)cc1 | 21.7 µM (≈ 12.5 µg/mL) | 1.36 µM (≈ 0.783 µg/mL) | 10.9 µM (≈ 6.27 µg/mL)
CCn1cc(C(=O)O)c(=O)c2cc(F)c(N3CCN(CC(=O)c4ccccc4)CC3)cc21 | > 200 µM | 7.15 µM (≈ 3.13 µg/mL) | > 200 µM
COc1ccc(C(=O)CN2CCN(c3cc4c(cc3F)c(=O)c(C(=O)O)cn4-c3ccc(N)cc3F)CC2)cc1 | 5.47 µM (≈ 3 µg/mL) | 0.55 µM (≈ 0.302 µg/mL) | 1.82 µM (≈ 0.998 µg/mL)
COc1ccc(/C(CN2CCN(c3cc4c(cc3F)c(=O)c(C(=O)O)cn4-c3ccc([N+](=O)[O-])cc3F)CC2)=N/O)cc1 | 5.27 µM (≈ 3.13 µg/mL) | 0.34 µM (≈ 0.202 µg/mL) | 1.31 µM (≈ 0.778 µg/mL)
CCn1cc(C(=O)O)c(=O)c2cc(F)c(N3CCN(C/C(=N\OC)c4ccc(OC)cc4)CC3)cc21 | 12.6 µM (≈ 6.26 µg/mL) | 1.57 µM (≈ 0.78 µg/mL) | 12.6 µM (≈ 6.26 µg/mL)
CCn1cc(C(=O)O)c(=O)c2cc(F)c(N3CCNCC3)cc21 [NORFLOXACIN] | 9.8 µM (≈ 3.13 µg/mL) | 4.89 µM (≈ 1.56 µg/mL) | 19.6 µM (≈ 6.26 µg/mL)
O=C(O)c1cn(-c2ccc([N+](=O)[O-])cc2)c2cc(N3CCN(C/C(=N\O)c4ccc(F)cc4)CC3)c(F)cc2c1=O | > 200 µM | > 200 µM | > 200 µM
CCn1cc(C(=O)O)c(=O)c2cc(F)c(N3CCN(C/C(=N\O)c4ccc(Cl)cc4)CC3)cc21 | > 200 µM | > 200 µM | > 200 µM
CCn1cc(C(=O)O)c(=O)c2cc(F)c(N3CCN(CC(=O)c4ccc(F)cc4)CC3)cc21 | > 200 µM | 6.87 µM (≈ 3.13 µg/mL) | > 200 µM
CCn1cc(C(=O)O)c(=O)c2cc(F)c(N3CCN(CC(=O)c4ccccc4)CC3)c(F)c21 | 13.7 µM (≈ 6.24 µg/mL) | 1.71 µM (≈ 0.779 µg/mL) | 13.7 µM (≈ 6.24 µg/mL)
CCn1cc(C(=O)O)c(=O)c2cc(F)c(N3CCN(C/C(=N\O)c4ccc(Cl)cc4)CC3)c(F)c21 | 19.8 µM (≈ 10 µg/mL) | 0.59 µM (≈ 0.298 µg/mL) | 19.8 µM (≈ 10 µg/mL)
CCn1cc(C(=O)O)c(=O)c2cc(F)c(N3CCN(C/C(=N\O)c4ccc(OC)cc4)CC3)c(F)c21 | 3.12 µM (≈ 1.56 µg/mL) | 0.2 µM (≈ 0.1 µg/mL) | 6.25 µM (≈ 3.13 µg/mL)
O=C(O)c1cn(-c2ccc([N+](=O)[O-])cc2F)c2cc(N3CCNCC3)c(F)cc2c1=O | 29 µM (≈ 12.5 µg/mL) | 7.27 µM (≈ 3.13 µg/mL) | 0.46 µM (≈ 0.198 µg/mL)
CCn1cc(C(=O)O)c(=O)c2cc(F)c(N3CCN(C/C(=N\O)c4ccc(F)cc4)CC3)cc21 | > 200 µM | 2.13 µM (≈ 1 µg/mL) | > 200 µM
